Assay results as given in publication PMC9306928 (Journal of Veterinary Pharmacology and Therapeutics, 2022).
Like-named read-outs stand apart in the source and are kept apart here. Marks after values point to notes of the source that are not given here. Blank lines part the entries; values can stand above or below the molecule they belong to.

Assays:
COX‐2 = target: T1, COX‐2 (Canis lupus familiaris, UniProt Q8SPQ9); assay type: cell-based, dog
T1 sequence (Q8SPQ9 18-604): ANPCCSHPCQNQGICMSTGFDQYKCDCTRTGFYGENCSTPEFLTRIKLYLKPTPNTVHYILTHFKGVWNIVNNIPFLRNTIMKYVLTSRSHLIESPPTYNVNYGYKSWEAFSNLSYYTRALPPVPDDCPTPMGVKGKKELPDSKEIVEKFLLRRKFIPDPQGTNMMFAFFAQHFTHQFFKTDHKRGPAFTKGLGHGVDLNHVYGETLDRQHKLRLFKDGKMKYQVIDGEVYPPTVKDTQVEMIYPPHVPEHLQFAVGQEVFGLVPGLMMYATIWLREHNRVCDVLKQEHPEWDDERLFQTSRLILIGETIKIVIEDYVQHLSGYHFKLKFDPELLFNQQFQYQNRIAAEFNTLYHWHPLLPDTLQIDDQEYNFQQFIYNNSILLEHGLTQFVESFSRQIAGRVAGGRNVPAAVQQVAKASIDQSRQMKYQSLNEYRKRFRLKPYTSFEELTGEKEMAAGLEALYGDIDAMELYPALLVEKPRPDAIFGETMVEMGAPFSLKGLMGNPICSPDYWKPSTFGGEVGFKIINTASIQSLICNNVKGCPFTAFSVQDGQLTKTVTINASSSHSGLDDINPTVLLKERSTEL
In short: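 Citrated blood from three male and three female Beagles was held 4–6 h at ca 2–8°C. Duplicates received test compound at final 100, 30, 10, 3, 1, 0.3, 0.1 or 0 µM (one enantiomer max 30 µM; 0.4% DMSO) with LPS 1 µg/ml final, for 24 h at ca 37°C with orbital agitation. Plasma PGE2 was measured by ELISA (1:1000). Per-dog Hill fits gave IC50 and gamma; IC20/IC80 were derived.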

COX‐1/COX‐2 [1] = conditions: cited from earlier work
COX‐1 = target: T2, COX‐1 (Canis lupus familiaris, UniProt Q8HZR1); assay type: cell-based, dog; conditions: Hill equation fit of TXB2 formation; mean of six dogs
T2 sequence (Q8HZR1 28-603): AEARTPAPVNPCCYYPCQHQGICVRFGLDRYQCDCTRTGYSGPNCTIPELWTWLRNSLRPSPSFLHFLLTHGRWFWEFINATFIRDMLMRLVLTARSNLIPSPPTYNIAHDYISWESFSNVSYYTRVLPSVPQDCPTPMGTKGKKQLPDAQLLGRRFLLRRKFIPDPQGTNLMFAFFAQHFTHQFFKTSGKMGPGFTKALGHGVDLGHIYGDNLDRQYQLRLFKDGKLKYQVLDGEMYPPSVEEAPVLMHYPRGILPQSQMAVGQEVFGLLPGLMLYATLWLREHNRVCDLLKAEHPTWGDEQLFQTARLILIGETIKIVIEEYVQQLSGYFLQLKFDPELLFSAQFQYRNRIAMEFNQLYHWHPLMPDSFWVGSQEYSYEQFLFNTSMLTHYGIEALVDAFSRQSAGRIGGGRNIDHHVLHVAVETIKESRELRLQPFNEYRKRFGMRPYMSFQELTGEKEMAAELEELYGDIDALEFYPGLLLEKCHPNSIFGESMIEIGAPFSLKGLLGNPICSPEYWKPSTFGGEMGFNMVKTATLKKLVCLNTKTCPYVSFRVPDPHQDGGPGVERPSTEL
In short: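 Whole blood from six male Beagles was drawn without anticoagulant and used at once. Duplicate incubations received test compound at final 500, 300, 100, 30, 10, 3, 1 or 0 µM (0.4% v/v DMSO) plus PBS, for 1 h at ca 37°C with gentle shaking. Serum TXB2 was measured by ELISA (1:3000, 412 nm). Per-dog 4-parameter Hill fits gave IC50 and gamma, and IC20/IC80 were calculated from these.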

COX‐1/COX‐2 [2] = assay: Selectivity for COX‐2 inhibition; assay type: cell-based; conditions: dog whole blood, not corrected for blood cell partitioning
In short: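 Selectivity was the quotient of mean IC50 values (six Beagles each) from two canine whole blood assays. One was clotting-induced TXB2 (COX-1; unanticoagulated blood, 1 h, ca 37°C). The other was LPS-induced PGE2 (COX-2; citrated blood, 1 µg/ml LPS, 24 h). Both were read by ELISA and Hill-fitted. IC50 ratios were tested by paired t test, and compounds by one-way ANOVA/Tukey.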

[3] = tested on: PGE2 formation in gastric mucosa; conditions: rat carrageenan model, dose of 40 mg/kg; ref Iñiguez et al. (2010); cited from earlier work
[4] = whole blood concentration, not corrected for blood cell partitioning
[5] = ref King et al., 2010, McCann et al., 2004

IC50 for COX‐2 inhibition expressed as blood level (COX‐2; [4]): > 12 µg/mL
IC80 for COX‐2 inhibition expressed as blood level (COX‐2; [4]): > 12 µg/mL
SMILES: NS(=O)(=O)c1ccc(N2N=C(C(F)(F)F)C[C@@H]2c2ccc(F)cc2F)cc1 [(R)‐(+)‐Enflicoxib]

SMILES: CC(C(=O)O)c1ccc2c(c1)[nH]c1ccc(Cl)cc12 (stereo not shown) [carprofen]
COX‐2 selectivity ratio (COX‐1/COX‐2 [1]; ref Briedeau et al., 2001): ~6.5

SMILES: CCc1ccc(Nc2c(F)c(F)cc(F)c2F)c(CC(=O)O)c1 [robenacoxib]
COX‐2 selectivity ratio (COX‐1/COX‐2 [1]; [5]): 129

Gamma (sigmoidicity factor), COX‐1 (COX‐1): 1.8
Gamma (sigmoidicity factor), COX‐2 (COX‐2; Hill equation fit of PGE2 formation, mean of six dogs): 2.7
SMILES: NS(=O)(=O)c1ccc(N2N=C(C(F)(F)F)C[C@H]2c2ccc(F)cc2F)cc1 [(S)‐(‐)‐Enflicoxib]
Ratio IC50 (COX‐1/COX‐2) (COX‐1/COX‐2 [2]): 3.77‡
inhibition of PGE2 formation in gastric mucosa [3]: 18%

SMILES: COc1ccc(-c2cc(C(F)F)nn2-c2ccc(S(N)(=O)=O)cc2)cc1F [deracoxib]
COX‐2 selectivity ratio (COX‐1/COX‐2 [1]; [5]): 48.5

SMILES: CC1(C)OC(=O)C(OCC2CC2)=C1c1ccc(S(C)(=O)=O)cc1 [firocoxib]
COX‐2 selectivity ratio (COX‐1/COX‐2 [1]; [5]): 384
